Measurements published in ChEMBL document CHEMBL1145402, “Discovery of potent and muscle selective androgen receptor modulators through scaffold modifications” (J Med Chem, 2007).

What was measured:
Androgen receptor [1] = biological target: T1, Androgen receptor (Homo sapiens, UniProt P10275); test: Displacement of [3H]DHT from androgen receptor expressed in MDA-MB-453 cells; format: cell-based
T1 sequence (P10275 whole entry): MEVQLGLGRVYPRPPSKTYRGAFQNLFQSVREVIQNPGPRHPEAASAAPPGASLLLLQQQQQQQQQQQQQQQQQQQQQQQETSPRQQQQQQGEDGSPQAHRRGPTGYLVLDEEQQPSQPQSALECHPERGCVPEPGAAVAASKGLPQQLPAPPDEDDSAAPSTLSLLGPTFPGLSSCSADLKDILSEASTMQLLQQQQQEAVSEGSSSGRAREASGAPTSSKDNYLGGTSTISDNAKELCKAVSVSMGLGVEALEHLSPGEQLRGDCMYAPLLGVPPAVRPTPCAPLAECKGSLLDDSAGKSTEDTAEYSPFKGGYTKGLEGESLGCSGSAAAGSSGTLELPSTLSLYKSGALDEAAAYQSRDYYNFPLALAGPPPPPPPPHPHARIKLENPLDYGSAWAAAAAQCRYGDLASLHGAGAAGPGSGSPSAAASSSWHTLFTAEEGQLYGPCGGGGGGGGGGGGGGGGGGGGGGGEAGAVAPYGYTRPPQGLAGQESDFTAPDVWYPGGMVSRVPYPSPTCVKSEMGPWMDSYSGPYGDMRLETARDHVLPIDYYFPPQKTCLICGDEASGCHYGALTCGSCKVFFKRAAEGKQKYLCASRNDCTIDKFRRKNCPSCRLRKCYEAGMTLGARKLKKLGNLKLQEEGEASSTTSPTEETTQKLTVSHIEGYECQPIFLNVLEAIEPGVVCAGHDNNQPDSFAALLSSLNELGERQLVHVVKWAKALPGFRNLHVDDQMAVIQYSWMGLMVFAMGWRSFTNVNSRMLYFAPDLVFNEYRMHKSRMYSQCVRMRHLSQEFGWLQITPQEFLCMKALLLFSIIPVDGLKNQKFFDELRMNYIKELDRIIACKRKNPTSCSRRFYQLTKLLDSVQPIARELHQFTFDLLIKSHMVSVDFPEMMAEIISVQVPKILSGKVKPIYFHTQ

Androgen receptor [2] = biological target: T1, Androgen receptor; test: Agonist activity at androgen receptor expressed in C2C12 mouse cells by luciferase reporter transactivation assay; format: functional, cell-based
Rattus norvegicus [3] = test: Stimulation of ventral prostate tissue weight in Sprague-Dawley rat at 1 mg/kg, po after 14 days; format: functional, Prostate gland
Outline: (§1)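 Mature male rats were castrated two weeks before treatment. Compound was given […] once daily for two weeks, then levator ani muscle and ventral prostate were weighed. Weights are expressed as percent of a sham-operated, vehicle-treated intact control group, ±SEM.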

Rattus norvegicus [4] = test: Stimulation of levator ani muscle weight in Sprague-Dawley rat at 1 mg/kg, po after 14 days; format: functional; outline: as §1
Rattus norvegicus [5] = test: Stimulation of ventral prostate tissue weight in Sprague-Dawley rat at 0.3 mg/kg, sc after 14 days; format: functional, Prostate gland; settings: route subcutaneous
Outline: (§2)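 Mature male rats were castrated two weeks before dosing. Testosterone propionate was given subcutaneously for two weeks, then levator ani muscle and ventral prostate were weighed. Weights are expressed as percent of a sham-operated, vehicle-treated intact control group, ±SEM.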

Rattus norvegicus [6] = test: Stimulation of levator ani muscle weight in Sprague-Dawley rat at 0.3 mg/kg, sc after 14 days; format: functional; settings: route subcutaneous; outline: as §2

Row | SMILES | Ki (Androgen receptor [1]) [nM] | EC50 (Androgen receptor [2]) [nM] | also measured
1 | CC[C@@H]1[C@@H]2[C@@H](O)CCN2C(=O)N1c1ccc(C#N)c(Cl)c1C | 1.6 | 7.1 | –
2 | Cc1c(N2C(=O)N3CC[C@H](O)[C@H]3[C@@H]2C(F)(F)F)ccc(C#N)c1Cl | 0.9 | 2.5 | –
3 | Cc1c(N2C[C@@H]3[C@H](O)CC[C@@H]3C2=O)ccc(C#N)c1Cl | – | 20 | Activity (Rattus norvegicus [3]): 6%; Activity (Rattus norvegicus [4]): 45%
4 | Cc1c(N2C(=O)N3CC[C@H](O)[C@H]3[C@H]2C(F)(F)F)ccc(C#N)c1Cl | 1.9 | 48 | –
5 | CC[C@@H]1[C@@H]2[C@H](O)CCN2C(=O)N1c1ccc(C#N)c(Cl)c1C | 2.3 | 7.4 | –
6 | Cc1c(N2C(=O)N3CC[C@@H](O)[C@H]3[C@H]2C(C)C)ccc(C#N)c1Cl | 23 | 108 | –
7 | CC1=C(c2ccc(C#N)c(Cl)c2C)C(=O)N2CC[C@H](O)[C@@H]12 | – | 2 | –
8 | CCC(=O)O[C@H]1CC[C@H]2[C@@H]3CCC4=CC(=O)CC[C@]4(C)[C@H]3CC[C@]12C [TESTOSTERONE PROPIONATE] | – | – | Activity (Rattus norvegicus [5]): 68%; Activity (Rattus norvegicus [6]): 70%
